ChEMBL document CHEMBL4828738, “Design, synthesis and evaluation of novel 5-phenylthiophene derivatives as potent fungicidal of Candida albicans and antifungal reagents of fluconazole-resistant fungi” (Eur J Med Chem, 2021)
≈ marks a conversion by molar mass, not a printed value.

Legend:
[1] = test system: Candida albicans; experiment: Fungicidal activity against Candida albicans ATCC SC5314 assessed as inhibition of visible fungal growth measured after 48 hrs; type: functional
[2] = test system: Candida albicans; experiment: Anti-biofilm activity in Candida albicans CPCC400616 assessed as inhibition of biofilm formation incubated for 24 hrs by XTT assay; type: functional
Method in brief: (§1)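 C. albicans CPCC400616 suspension placed in wells at 37 °C. Non-adherent cells and medium were removed at 3, 6, 18 or 24 h and wells washed with PBS. Compounds were added at a range of concentrations in fresh RPMI 1640 and incubated a further 24 h at 37 °C. Biofilm metabolic activity was read by XTT reduction.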

[3] = test system: Candida albicans; experiment: Anti-biofilm activity in Candida albicans CPCC400616 assessed as inhibition of biofilm formation incubated for 18 hrs by XTT assay; type: functional; method in brief: as §1
[4] = test system: Candida albicans; experiment: Anti-biofilm activity in Candida albicans CPCC400616 assessed as inhibition of biofilm formation incubated for 6 hrs by XTT assay; type: functional; method in brief: as §1
[5] = test system: Candida albicans; experiment: Anti-biofilm activity in Candida albicans CPCC400616 assessed as inhibition of biofilm formation incubated for 3 hrs by XTT assay; type: functional; method in brief: as §1
[6] = test system: Candida albicans; experiment: Antifungal activity against Candida albicans ATCC SC5314 assessed as fungal growth inhibition by CLSI protocol based method; type: functional
[7] = test system: Candida albicans; experiment: Antifungal activity against Candida albicans CPCC400616 assessed as fungal growth inhibition by CLSI protocol based method; type: functional
[8] = test system: Candida tropicalis; experiment: Antifungal activity against Candida tropicalis CGMCC 2.3739 assessed as fungal growth inhibition by CLSI protocol based method; type: functional
[9] = test system: Cryptococcus neoformans; experiment: Antifungal activity against Cryptococcus neoformans CGMCC2.3161 assessed as fungal growth inhibition by CLSI protocol based method; type: functional
[10] = test system: Candida parapsilosis; experiment: Antifungal activity against Candida parapsilosis GIM2.190 assessed as fungal growth inhibition by CLSI protocol based method; type: functional; conditions: Lodderomyces parapsilosis
[11] = test system: Nakaseomyces glabratus; experiment: Antifungal activity against Candida glabrata assessed as fungal growth inhibition by CLSI protocol based method; type: functional
[12] = test system: Pichia kudriavzevii; experiment: Antifungal activity against Candida krusei GIM2.1 assessed as fungal growth inhibition by CLSI protocol based method; type: functional
[13] = test system: THLE-2; experiment: Cytotoxicity against human THLE-2 cells assessed as reduction in cell viability measured after 96 hrs by MTT assay; type: ADME, cell-based; conditions: THLE-2, 96 h
[14] = test system: A549; experiment: Cytotoxicity against human A549 cells assessed as reduction in cell viability measured after 96 hrs by MTT assay; type: ADME, cell-based; conditions: A549, 96 h
[15] = test system: MCF7; experiment: Cytotoxicity against human MCF7 cells assessed as reduction in cell viability measured after 96 hrs by MTT assay; type: ADME, cell-based; conditions: MCF7, 96 h
[16] = target: T1, Lanosterol 14-alpha demethylase (Candida albicans (strain SC5314 / ATCC MYA-2876) (Yeast), UniProt P10613); experiment: Inhibition of CYP51 in Candida albicans assessed as lanosterol level at 0.015 ug/ml measured after 18 hrs by GC-MS analysis relative to control; parameters: scale not given: the % may be the effect or the level left; conditions: at 0.015 µg/mL
T1 sequence (P10613 whole entry): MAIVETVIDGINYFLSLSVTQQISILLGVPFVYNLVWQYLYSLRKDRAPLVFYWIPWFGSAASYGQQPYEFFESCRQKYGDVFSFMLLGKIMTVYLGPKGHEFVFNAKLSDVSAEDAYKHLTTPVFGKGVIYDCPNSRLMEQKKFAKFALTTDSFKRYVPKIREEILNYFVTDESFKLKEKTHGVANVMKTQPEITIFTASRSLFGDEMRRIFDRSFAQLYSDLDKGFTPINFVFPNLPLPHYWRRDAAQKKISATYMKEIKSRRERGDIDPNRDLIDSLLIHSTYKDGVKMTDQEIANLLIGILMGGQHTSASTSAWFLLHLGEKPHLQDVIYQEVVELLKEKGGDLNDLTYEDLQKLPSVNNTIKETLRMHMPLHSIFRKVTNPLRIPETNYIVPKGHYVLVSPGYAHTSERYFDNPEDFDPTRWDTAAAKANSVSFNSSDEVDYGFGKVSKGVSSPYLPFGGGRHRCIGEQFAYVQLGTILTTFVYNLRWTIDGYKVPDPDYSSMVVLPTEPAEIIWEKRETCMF

[17] = target: T1, Lanosterol 14-alpha demethylase; experiment: Inhibition of CYP51 in Candida albicans assessed as Ergosterol level at 0.015 ug/ml measured after 18 hrs by GC-MS analysis (reference value: 96.93 %); parameters: scale not given: the % may be the effect or the level left; conditions: at 0.015 µg/mL
[18] = target: T1, Lanosterol 14-alpha demethylase; experiment: Inhibition of CYP51 in Candida albicans assessed as Eburicol level at 0.015 ug/ml measured after 18 hrs by GC-MS analysis relative to control; parameters: scale not given: the % may be the effect or the level left; conditions: at 0.015 µg/mL
[19] = target: T1, Lanosterol 14-alpha demethylase; experiment: Inhibition of CYP51 in Candida albicans assessed as 14alpha-methylfecosterol level at 0.015 ug/ml measured after 18 hrs by GC-MS analysis relative to control; parameters: scale not given: the % may be the effect or the level left; conditions: at 0.015 µg/mL
[20] = target: T1, Lanosterol 14-alpha demethylase; experiment: Inhibition of CYP51 in Candida albicans assessed as other sterols level at 0.015 ug/ml measured after 18 hrs by GC-MS analysis relative to control; parameters: scale not given: the % may be the effect or the level left; conditions: at 0.015 µg/mL
[21] = Metabolic stability in human plasma assessed as parent compound remaining after 60 mins by LC-MS/MS analysis; type: ADME, cell-free; conditions: read-out: Stability
[22] = Metabolic stability in human plasma assessed as parent compound remaining after 120 mins by LC-MS/MS analysis; type: ADME, cell-free; conditions: read-out: Stability
[23] = Metabolic stability in human plasma assessed as half life after 60 mins by LC-MS/MS analysis; type: ADME, cell-free
[24] = test system: Candida albicans; experiment: Anti-biofilm activity in Candida albicans CPCC400616 assessed as inhibition of biofilm formation measured up to 24 hrs by XTT assay; type: functional, organism-based; conditions: time hrs <=24
Method in brief: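 C. albicans CPCC400616 suspension allowed to adhere in 96-well plates at 37 °C; non-adherent cells and medium removed after 3, 6, 18 or 24 h. Wells washed with PBS, compounds added at graded concentrations in fresh RPMI 1640, then incubated a further 24 h at 37 °C. Biofilm quantified semiquantitatively by XTT reduction. SMIC50 is the concentration inhibiting biofilm metabolic activity by 50%.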

[25] = test system: Candida albicans; experiment: Fungicidal activity in Candida albicans CPCC400616 assessed as reduction in viable colony formation measured within 16 hrs by time kill assay; type: functional; conditions: time hrs <16
Method in brief: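 Diluted samples were plated on PDA and incubated 24 h at 35 °C. CFU were counted and log10 CFU/mL was plotted against time. Detection limit was 100 CFU/mL. Run in triplicate.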

[26] = test system: Candida albicans; experiment: Fungicidal activity in Candida albicans CPCC400616 assessed as reduction in viable colony formation measured after 24 hrs by time kill assay; type: functional, organism-based
[27] = test system: Candida albicans; experiment: Antifungal activity against fluconazole-resistant Candida albicans 901 assessed as fungal growth inhibition by CLSI protocol based method
[28] = test system: Candida albicans; experiment: Antifungal activity against fluconazole-resistant Candida albicans 904 assessed as fungal growth inhibition by CLSI protocol based method
[29] = test system: Candida albicans; experiment: Antifungal activity against fluconazole-resistant Candida albicans 632 assessed as fungal growth inhibition by CLSI protocol based method
[30] = test system: Candida albicans; experiment: Antifungal activity against fluconazole-resistant Candida albicans 100 assessed as fungal growth inhibition by CLSI protocol based method
[31] = test system: Candida albicans; experiment: Antifungal activity against fluconazole-resistant Candida albicans 103 assessed as fungal growth inhibition by CLSI protocol based method
[32] = test system: Candida albicans; experiment: Antifungal activity against fluconazole-resistant Candida albicans 311 assessed as fungal growth inhibition by CLSI protocol based method
[33] = target: T1, Lanosterol 14-alpha demethylase; experiment: Inhibition of CYP51 in Candida albicans assessed as lanosterol level at 0.25 ug/ml measured after 18 hrs by GC-MS analysis relative to control; parameters: scale not given: the % may be the effect or the level left; conditions: at 0.25 µg/mL
[34] = target: T1, Lanosterol 14-alpha demethylase; experiment: Inhibition of CYP51 in Candida albicans assessed as ergosterol level at 0.25 ug/ml after 18 hrs by GC-MS analysis (reference value: 96.93 %); parameters: scale not given: the % may be the effect or the level left; conditions: at 0.25 µg/mL
[35] = target: T1, Lanosterol 14-alpha demethylase; experiment: Inhibition of CYP51 in Candida albicans assessed as Eburicol level at 0.25 ug/ml measured after 18 hrs by GC-MS analysis relative to control; parameters: scale not given: the % may be the effect or the level left; conditions: at 0.25 µg/mL
[36] = target: T1, Lanosterol 14-alpha demethylase; experiment: Inhibition of CYP51 in Candida albicans assessed as 14alpha-methylfecosterol level at 0.25 ug/ml measured after 18 hrs by GC-MS analysis relative to control; parameters: scale not given: the % may be the effect or the level left; conditions: at 0.25 µg/mL
[37] = target: T1, Lanosterol 14-alpha demethylase; experiment: Inhibition of CYP51 in Candida albicans assessed as other sterols level at 0.25 ug/ml measured after 18 hrs by GC-MS analysis relative to control; parameters: scale not given: the % may be the effect or the level left; conditions: at 0.25 µg/mL
[38] = target: CYP2C9 (Homo sapiens, UniProt P11712); experiment: Inhibition of CYP2C9 in human liver Microsome using diclofenac as substrate preincubated for 10 mins followed by NADPH addition and further incubated for 10 mins as substrate by LC-MS/MS analysis relative to control; conditions: liver microsomes, probe diclofenac
Sequence of CYP2C9 (P11712 whole entry): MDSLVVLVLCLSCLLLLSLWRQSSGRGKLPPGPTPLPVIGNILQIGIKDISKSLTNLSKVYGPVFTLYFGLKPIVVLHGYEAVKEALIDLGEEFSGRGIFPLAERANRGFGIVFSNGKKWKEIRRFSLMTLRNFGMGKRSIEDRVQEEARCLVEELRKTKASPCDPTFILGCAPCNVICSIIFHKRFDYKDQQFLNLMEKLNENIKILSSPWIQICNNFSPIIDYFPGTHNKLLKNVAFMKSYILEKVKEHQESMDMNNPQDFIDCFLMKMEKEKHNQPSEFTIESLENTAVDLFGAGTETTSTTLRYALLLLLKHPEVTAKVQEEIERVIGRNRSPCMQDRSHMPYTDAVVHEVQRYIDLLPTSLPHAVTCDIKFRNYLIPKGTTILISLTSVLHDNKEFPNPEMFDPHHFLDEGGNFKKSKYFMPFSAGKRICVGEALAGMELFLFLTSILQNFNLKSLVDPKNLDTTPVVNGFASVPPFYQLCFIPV

[39] = target: CYP2D6 (Homo sapiens, UniProt P10635); experiment: Inhibition of CYP2D6 in human liver Microsome using dextromethorphan as substrate preincubated for 10 mins followed by NADPH addition and further incubated for 10 mins as substrate by LC-MS/MS analysis relative to control; conditions: liver microsomes, probe dextromethorphan
Sequence of CYP2D6 (P10635 whole entry): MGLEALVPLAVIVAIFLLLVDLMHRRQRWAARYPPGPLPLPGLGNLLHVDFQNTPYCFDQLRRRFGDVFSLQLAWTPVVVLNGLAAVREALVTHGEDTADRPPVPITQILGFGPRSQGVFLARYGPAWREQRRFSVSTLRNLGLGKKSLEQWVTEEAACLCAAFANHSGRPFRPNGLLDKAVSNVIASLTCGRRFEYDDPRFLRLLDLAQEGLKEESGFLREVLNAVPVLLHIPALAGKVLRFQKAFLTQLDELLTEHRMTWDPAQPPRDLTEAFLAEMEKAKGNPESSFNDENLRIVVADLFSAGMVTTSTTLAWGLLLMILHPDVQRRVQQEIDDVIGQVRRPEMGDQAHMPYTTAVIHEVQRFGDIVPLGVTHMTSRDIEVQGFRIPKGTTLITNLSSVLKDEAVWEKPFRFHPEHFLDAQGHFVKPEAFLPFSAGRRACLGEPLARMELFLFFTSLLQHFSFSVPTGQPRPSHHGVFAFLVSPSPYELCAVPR

SMILES	MFC [1] [mg/L]	MBIC50 [2] [µg/mL]	MBIC50 [3] [µg/mL]	MBIC50 [4] [µg/mL]	MBIC50 [5] [µg/mL]	MIC [6] [mg/L]	MIC [7] [mg/L]	MIC [8] [mg/L]	MIC [9] [mg/L]	MIC [10] [mg/L]	MIC [11] [mg/L]	MIC [12] [mg/L]	IC50 [13] [µM]	IC50 [14] [µM]	IC50 [15] [µM]	MIC [27] [mg/L]	MIC [28] [mg/L]	MIC [29] [mg/L]	MIC [30] [mg/L]	MIC [31] [mg/L]	also measured
CCC(C)n1ncn(-c2ccc(N3CCN(c4ccc(OCC5COC(Cn6cncn6)(c6ccc(Cl)cc6Cl)O5)cc4)CC3)cc2)c1=O (stereo not drawn) [ITRACONAZOLE]	16 (≈ 22.7 µM)	>64	>64	32	16	0.03 (≈ 0.0425 µM)	0.03 (≈ 0.0425 µM)	0.03 (≈ 0.0425 µM)	0.125 (≈ 0.177 µM)	0.125 (≈ 0.177 µM)	0.125 (≈ 0.177 µM)	0.125 (≈ 0.177 µM)	> 30	> 30	> 30	–	–	–	–	–	–
Cc1ccc(C(=O)C(Cn2ccnc2)NC(=O)c2ccc(-c3ccc(Cl)cc3)s2)cc1 (stereo not drawn)	0.125 (≈ 0.278 µM)	>64	–	8	1	< 0.03	< 0.03	< 0.03	0.5 (≈ 1.11 µM)	0.5 (≈ 1.11 µM)	0.25 (≈ 0.556 µM)	1 (≈ 2.22 µM)	16.1	19.1	> 30	1 (≈ 2.22 µM)	0.25 (≈ 0.556 µM)	1 (≈ 2.22 µM)	0.5 (≈ 1.11 µM)	1 (≈ 2.22 µM)	Activity [16]: 42.91%; Activity [17]: 5.06%; Activity [18]: 31.02%; Activity [19]: 3.2%; Activity [20]: 8.64%; remaining at 1 h [21]: 93.1%; remaining at 2 h [22]: 89.5%; half-life [23]: > 4.8 h; Activity [24]: Dose-Dependent Effect; Activity [25]: 2 log10CFU/ml; Activity [26]: Dose-Dependent Effect; MIC [32]: 1 mg/L (≈ 2.22 µM)
OC(Cn1cncn1)(Cn1cncn1)c1ccc(F)cc1F [FLUCONAZOLE]	> 64	>64	>64	>64	32	0.5 (≈ 1.63 µM)	1 (≈ 3.27 µM)	0.5 (≈ 1.63 µM)	4 (≈ 13.1 µM)	2 (≈ 6.53 µM)	4 (≈ 13.1 µM)	8 (≈ 26.1 µM)	> 30	> 30	> 30	> 64	> 64	> 64	> 64	> 64	Activity [33]: 34.42%; Activity [34]: 3.15%; Activity [35]: 29.02%; Activity [36]: 22.35%; Activity [37]: 4.21%; MIC [32]: > 64 mg/L
O=C(NC(Cn1ccnc1)C(=O)c1cccc(F)c1)c1ccc(-c2ccc(Cl)cc2)s1 (stereo not drawn)	25 (≈ 55.1 µM)	>64	>64	16	2	0.06 (≈ 0.132 µM)	0.125 (≈ 0.275 µM)	0.125 (≈ 0.275 µM)	0.25 (≈ 0.551 µM)	0.5 (≈ 1.1 µM)	1 (≈ 2.2 µM)	0.25 (≈ 0.551 µM)	4.81	26.5	> 30	2 (≈ 4.41 µM)	2 (≈ 4.41 µM)	0.5 (≈ 1.1 µM)	2 (≈ 4.41 µM)	2 (≈ 4.41 µM)	remaining at 1 h [21]: 73.4%; remaining at 2 h [22]: 47.1%; half-life [23]: 1.85 h; MIC [32]: 1 mg/L (≈ 2.2 µM)
Nc1ccc(S(=O)(=O)Nc2ccnn2-c2ccccc2)cc1 [SULFAPHENAZOLE]	–	–	–	–	–	–	–	–	–	–	–	–	–	–	–	–	–	–	–	–	inhibition at 10 min [38]: 84.5%
C=C[C@H]1C[N@@]2CC[C@H]1C[C@@H]2[C@@H](O)c1ccnc2ccc(OC)cc12 [QUINIDINE]	–	–	–	–	–	–	–	–	–	–	–	–	–	–	–	–	–	–	–	–	inhibition at 10 min [39]: 96.2%
C[C@@H](c1ncncc1F)[C@](O)(Cn1cncn1)c1ccc(F)cc1F [VORICONAZOLE]	8 (≈ 22.9 µM)	>64	>64	32	16	0.06 (≈ 0.172 µM)	0.125 (≈ 0.358 µM)	0.06 (≈ 0.172 µM)	0.06 (≈ 0.172 µM)	0.06 (≈ 0.172 µM)	0.125 (≈ 0.358 µM)	0.125 (≈ 0.358 µM)	> 30	> 30	> 30	–	–	–	–	–	–
